Source: PubChem
Shown are actives, neighbours in structure and some others; about 1.6% of the full set was active somewhere.
TPT1 inhibitor: C. albicans TPT1 enzyme inhibition. recombinant caTPT1, FP RNA substrate dephosphorylation. inhibition, % at 5 µM. 300,000 compounds, 0.81% hits;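 active = inhibition above the mean of all tested compounds plus 3 SD, set per screening campaign, cut at about 24% in these data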;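 note: plate controls were DMSO alone for no effect and ferristatin control at 100 nM for full effect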
SENP1 inh: SENP1 (human) catalytic domain inhibition; inhibition, % at 10 µM; recombinant SENP1 catalytic domain, CyPet-SUMO1-YPet FRET cleavage; Q9P0U3; 360,000 compounds, 0.21% hits;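 active = inhibition at least 30% at 10 µM, raw YFP signal under a set limit, fluorescence ratio 0.5 to 1.5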;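 note: 0% = enzyme with DMSO and 100% = no enzyme wells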
Target sequence (Q9P0U3 419-644 limits assumed): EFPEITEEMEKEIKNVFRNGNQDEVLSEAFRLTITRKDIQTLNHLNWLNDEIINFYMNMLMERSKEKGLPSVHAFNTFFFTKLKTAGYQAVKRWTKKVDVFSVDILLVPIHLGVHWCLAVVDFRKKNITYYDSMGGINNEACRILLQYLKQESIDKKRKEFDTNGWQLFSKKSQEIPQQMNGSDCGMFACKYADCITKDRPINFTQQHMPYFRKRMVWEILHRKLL
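Material – human SENP1 catalytic domain · Input – SENP1 enzyme, 20 pM final · Compound dosing – single concentration of 10 µM compound, 0.5% DMSO final · Timing – enzyme reaction for 50 min at room temperature, dark · Measured by – FRET fluorescence in CFP and YFP emission channels · Control set – no-enzyme wells low, DMSO-plus-enzyme wells high control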
CSN deneddyl inh: inhibitors of human CSN-mediated cullin deneddylation. Q92905. 360,000 compounds, 0.38% hits. Purified CSN, SCF-Nedd8-OG deneddylation, fluorescence polarization. inhibition, % at 12.5 µM;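 active = pattern-corrected inhibition above about 35%, with an unprinted fluorescence ratio check between 0.5 and 1.5, limit read from the data, passing the limit was not always enough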;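 note: 0% = enzyme with substrate and 100% = substrate without enzyme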
Target sequence (Q92905 whole entry, looked up, one chain of several): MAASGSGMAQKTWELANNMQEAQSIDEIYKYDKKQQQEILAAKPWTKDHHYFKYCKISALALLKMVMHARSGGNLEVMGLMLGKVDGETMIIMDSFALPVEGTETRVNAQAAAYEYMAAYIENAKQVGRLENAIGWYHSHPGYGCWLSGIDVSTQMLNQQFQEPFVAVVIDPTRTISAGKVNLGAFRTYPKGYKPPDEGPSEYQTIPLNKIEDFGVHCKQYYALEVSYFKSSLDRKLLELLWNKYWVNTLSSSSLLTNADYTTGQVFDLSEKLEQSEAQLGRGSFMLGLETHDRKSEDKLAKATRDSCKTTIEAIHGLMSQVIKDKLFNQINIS
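assay system = purified human Csn5 enzyme expressed in HEK293T cells | amount = 0.24 nM enzyme | buffer or medium = Tris/NaCl/DTT buffer, pH 7.5 | reagent = 10 nM SCFSkp2-Nedd8OG | compound = one concentration, 12.5 µM, 0.25% DMSO | times = 90 min reaction at room temperature | signal = FP | read-out basis = % inhibition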
Rpn11 inh: inhibitors of human proteasome Rpn11 | O00487 | human 26S proteasome, Ub4-pepOG fluorescence polarization; 20S core pre-blocked with epoxomicin | inhibition, % at 20 µM | 360,000 compounds, 0.59% hits | AID 588493;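 active = inhibition at 20 µM, scaled to each plate's controls, above about 33%, limit read from the data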
HNF4A DNA FP: change in binding of human HNF4 alpha to DNA | HNF4a-FITC DNA binding, fluorescence polarization, 1 h | P41235 | 360,000 compounds, 0.3% hits | activity change, % at 10 µM; in the data active = activity change above about 30%, passing the limit was not always enough
TPT1 inh confirm: confirmation of Candida albicans TPT1 inhibitors | recombinant caTPT1, fluorescence polarization, RNase T1 coupled | inhibition, % at 5 µM | 2,400 compounds, 74% hits | shares compounds with TPT1 inhibitor;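 active = inhibition above the primary screen limit, the mean inhibition of all tested compounds plus 3 SD, cut at about 25% in these data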
RNase T1 counter: blocks Aspergillus oryzae RNase T1, a TPT1 counter-screen. RNase T1 cleavage, fluorescence polarization, 1536-well. 2,400 compounds, 83% hits. inhibition, % at 5 µM. shares compounds with TPT1 inhibitor;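 active = inhibition above the solvent-only control well mean plus 3 SD, limit set per screening run, cut at about 23% in these data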;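 note: plate controls were DMSO wells with enzyme for no effect and wells without RNase T1 for full effect; inhibitors block cleavage so intact labeled substrate keeps polarization high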
Target sequence (P00651 whole entry, looked up): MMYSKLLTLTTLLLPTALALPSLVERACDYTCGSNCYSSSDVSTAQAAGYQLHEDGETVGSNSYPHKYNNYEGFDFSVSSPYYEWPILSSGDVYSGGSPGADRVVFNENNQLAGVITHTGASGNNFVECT
Numbers without * were called inactive; nt = no result shown.

SMILES | TPT1 inhibitor | SENP1 inh | CSN deneddyl inh | Rpn11 inh | HNF4A DNA FP | TPT1 inh confirm | RNase T1 counter
COc1ccccc1NC(=O)c1c(N=Cc2c(O)ccc3ccccc23)cnn1C | 4 | -18 | 2 | 11 | 2 | nt | nt
O=C1NC(=S)N/C1=C/c1cc([N+](=O)[O-])ccc1O | 43* | 82 | 8 | 23 | -2 | 43* | 52*
O=C1CC(=O)N(CCc2ccccc2)C(=O)N1CCc1ccccc1 | 40* | -3 | 0 | 24 | 4 | 5 | 9
CCC(c1nnnn1Cc1ccco1)N1CCC(C(N)=O)CC1 (centres undefined) | -1 | -3 | 2 | -1 | -3 | nt | nt
Cc1cc(O)c(C(=O)/C=C/c2ccc(Cl)cc2)c(=O)o1 | 36* | -23 | 19 | nt | 7 | 10 | 13
Cc1ccsc1C1CC(=O)OC2=C1C(=O)CC(C)(C)C2 (centres undefined) | 109* | nt | nt | nt | nt | 6 | 11
CCOC(=O)C1(CC2CCCCO2)CCN(C(=O)Nc2ccc3c(c2)OCO3)CC1 (centres undefined) | 38* | 0 | -1 | 2 | 2 | 0 | 18
CCOC(=O)c1c(-c2ccc(OC)cc2)csc1/N=C/C1=C(O)CCCC1=O | 139* | -32 | 11 | 31 | 4 | 33* | 50*
CCOC(=O)C1CCN(c2c(Nc3ccc(C)c(C)c3)c(=O)c2=O)CC1 | 1 | 3 | 5 | -6 | -4 | nt | nt
COc1ccc(NC(=O)CN(C)C(=O)Cn2cnc3c2c(=O)n(C)c(=O)n3C)cc1 | -2 | 1 | -3 | 6 | 2 | nt | nt
c1ccc(CN2CC[C@@H](Nc3nccn4ccnc34)C2)cc1 | nt | -5 | -2 | -1 | 0 | nt | nt
CCOc1ccc(/C=C/C(=O)c2cc(Br)ccc(=O)c2O)cc1 | 24* | 3 | 18 | 16 | -7 | 32* | 41*
CCc1ccc(C2C(C#N)=C(N)SC(N)=C2C#N)s1 | 91* | -26 | 50 | nt | 122 | 80* | 89*
C=CCN1C(=O)S/C(=C\c2ccc(N3CCOCC3)cc2C)C1=O | 66* | -26 | 10 | 18 | 22 | 54* | 66*
COc1ccc(-c2ncccc2OC(=O)C23CC4CC(CC(C4)C2)C3)cc1OC | -2 | 0 | -1 | -3 | 0 | nt | nt
COc1ccc(C(=O)c2ccc(-c3ccc(OC)cc3)nc2)cc1 | nt | 1 | 0 | -4 | 1 | nt | nt
COCCC(=O)N1CCCC(C(=O)c2ccc(C(F)(F)F)cc2)C1 (centres undefined) | -3 | 2 | 0 | 2 | -6 | nt | nt
S=C1Nc2ccccc2CS1 | nt | 2 | -2 | -4 | -5 | nt | nt
CCCCN1C(=O)C2(NNc3ccccc3O2)c2ccccc21 (centres undefined) | 91* | 45 | 7 | nt | 69* | 94* | 102*
CN1CCc2c(sc(NC(=O)c3ccc(S(=O)(=O)N4CCCCCC4)cc3)c2C(N)=O)C1 | 119* | -26 | 22 | 62* | 37 | 126* | 125*
O=C1c2cc(O)cc(O)c2C(=O)c2c1cc(O)c([C@@H](CO)CCO)c2O | 17 | 12 | 30 | 7 | 19 | nt | nt
C/C(Cl)=C/CSc1nc2c(c(=O)[nH]c(=O)n2C)n1C(C)C | 25* | 0 | 1 | -3 | 0 | 9 | 11
CC(C)(C)C(=O)Nc1sc2c(c1C#N)CCN(Cc1ccccc1)C2 | 39* | -29 | -10 | -47 | -11 | 62* | 67*
Cc1ccc(C(=O)N=c2sccn2C)cc1C | -2 | 2 | -8 | 8 | -1 | nt | nt
COc1ccc(CCNC(=O)N2c3ccccc3Sc3ccccc32)cc1 | -1 | -2 | 3 | 1 | 3 | nt | nt
SMILES | TPT1 inhibitor | SENP1 inh | CSN deneddyl inh | Rpn11 inh | HNF4A DNA FP | TPT1 inh confirm | RNase T1 counter
COc1cc(CC(=O)Nc2sccc2C(N)=O)cc(OC)c1OC | 76* | -2 | 17 | nt | 34* | 18 | 25*
CC(C)[C@H](NC(=O)c1c(F)cccc1F)C(=O)OCC(=O)NNC(=O)c1ccccc1 | nt | 1 | 0 | -3 | -9 | nt | nt
C/C(=N/NC(N)=S)c1cc2ccc(O)cc2oc1=O | 25* | -35 | 71 | nt | 86 | 90* | 97*
CCC(C(=O)O)N1C(=O)/C(=C/c2cccn2C)SC1=S (centres undefined) | 118* | -40 | 82* | nt | 101* | 124* | 130*
COc1ccc(CCC(=O)OCC(=O)Nc2sccc2C(N)=O)cc1OC | nt | -1 | 2 | -6 | 2 | nt | nt
Cc1ccc(S(=O)(=O)Nc2ccc3nc(C)sc3c2)cc1 | 3 | 4 | -4 | 7 | 0 | nt | nt
COc1cc2c(c(OC)c1OC)-c1ccc(SC)c(=O)cc1C(NC=O)CC2 (centres undefined) | nt | -1 | -3 | 4 | -5 | nt | nt
NC(=O)CSc1nc2ccccc2c(=O)n1-c1ccccc1 | 3 | 0 | -5 | 0 | 3 | nt | nt
Nc1ccc(Nc2ccccc2)c(Cl)c1 | 3 | -7 | 3 | 4 | 1 | nt | nt
COc1ccc(/C=C2\CC/C(=C\c3ccc(OC)cc3OC)C2=O)c(OC)c1 | 148* | -38 | 79 | nt | 124 | 148* | 138*
CCn1c(O)c(C=Nc2ccccc2)sc1=S | 25* | nt | nt | nt | nt | 22 | 28*
CCNc1ccc(Br)cc(C(=O)/C=C/c2ccccc2Cl)c1=O | 53* | -11 | 35 | 11 | -9 | 88* | 94*
CCNc1sc(C(=O)c2cccs2)c(N)c1-c1nc2ccccc2s1 | 20 | -4 | 1 | 11 | 13 | nt | nt
CCOc1ccc(C(=O)Nc2ccc(N3CCN(C)CC3)cc2)cc1Br | 0 | 1 | 4 | -2 | 2 | nt | nt
O=c1[nH]c(-c2ccccc2)ncc1Oc1ccccc1 | -1 | 2 | 7 | 6 | 0 | nt | nt
Cc1ccc(CNc2ccc3c(c2)OCO3)c(C)c1 | 26* | nt | nt | nt | nt | 20 | 35*
COc1ccc(/C=C/C=C2\NC(=S)NC2=O)cc1 | 28* | -29 | -1 | 17 | 15 | 19 | 32*
CCOCC(=O)Nc1ccc([N+](=O)[O-])cc1OC | 36* | 3 | -2 | 1 | -4 | 3 | 6
